Assay results published in PMC3437501 (European Journal of Pain (London, England), 2011).
“Also recorded” adds a separate entry of the source. Marks after values point to notes of the source that are not given here.

Tests used:
[1] = cited from earlier work
interleukin 6 (IL6) = assay: Interleukin 6 in plasma, CSF and tissue exudate; format: in vivo, human
Procedure, shortened: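 Osteoarthritis patients (59–77 y) undergoing hip arthroplasty under spinal bupivacaine, given oral test compound 120 mg or placebo at 6:30 a.m. on surgery day and next day. Plasma and CSF sampled predose and 1.5–48 h; drain exudate collected over 60 min before 4–48 h, centrifuged, frozen −30 °C. IL6 by ELISA (LOQ 7.8 pg/mL); partial AUCs by linear trapezoidal rule.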

[2] = Pharmacokinetics of etoricoxib in plasma, CSF and tissue exudate; format: in vivo, human; conditions: for Cmax / Tmax / Kp: human, 120 mg; for Kp: CSF/plasma
Procedure, shortened: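 Six hip-arthroplasty patients given oral 120 mg at 6:30 a.m. on surgery day and 24 h later. Blood and intrathecal-catheter CSF sampled predose and 1.5–48 h, first 1 mL CSF discarded; drain exudate collected hourly windows. LC-MS/MS with phenazone internal standard, LOQ 0.2 ng/mL, validated 0.2–200 ng/mL. AUC0–24 h by linear trapezoidal method; CSF/plasma ratio from AUCs, maximal ratio from individual concentrations.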

[3] = Patient ratings of post-operative pain, satisfaction and sleep disturbance; format: in vivo, human; conditions: first 24 h; interaction p = 0.036
Procedure, shortened: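 Patients dosed orally with 120 mg test compound or placebo on surgery day and next day, double-blind. Global pain and operated-hip pain at rest and passive movement rated on 11-point scale (0 = no pain, 10 = worst) at 4, 8, 12, 24, 26, 32, 48 h. Satisfaction with analgesia on numeric rating scale; sleep disturbance (0–10) at 24, 48, 72 h.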

[4] = Post-operative consumption of intrathecal bupivacaine and piritramide; format: in vivo, human
Procedure, shortened: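 After spinal bupivacaine 0.5% via lumbar intrathecal catheter, 0.01% bupivacaine infused intrathecally at 4–6 mL/h plus patient-controlled boluses up to 1 mL every 10 min, 4-h lockout 40 mL. Breakthrough pain: piritramide i.v. up to 5 mg (s.c. up to 15 mg). Total consumption, requests, delivered boluses and request times recorded. Patient lacking catheter excluded.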

prostaglandin E2 (PGE2) = assay: Prostaglandin E2 in tissue exudate, plasma and CSF; format: in vivo, human
Procedure, shortened: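 Hip-arthroplasty patients dosed orally with 120 mg test compound or placebo on surgery day and next day. Drain exudate collected over 60 min before 4, 8, 12, 24, 26, 32, 48 h, centrifuged, supernatant frozen −30 °C. PGE2 in exudate and plasma by ELISA (LOQ 15 pg/mL). CSF PGE2 by solid-phase extraction LC-MS/MS with prostaglandin D2-d4 (LOQ 25–200 pg/mL). Partial AUCs by trapezoidal rule.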

[5] = Safety: adverse events and blood loss during surgery; format: in vivo, human
[6] = same dose; ref Fletcher et al., [1995]; cited from earlier work
[7] = tissue exudate, 12–24 h, mean, n = 6
[8] = tissue exudate, 24–36 h, mean, n = 6
[9] = tissue exudate, 36–47 h, mean, n = 6

Cc1ccc(-c2cc(C(F)(F)F)nn2-c2ccc(S(N)(=O)=O)cc2)cc1 [celecoxib]
Absorption / bioavailability ([1]; oral, ref Brune et al., [2010]): absorbed slowly and to show variable (low) bioavailability; also recorded: slow and incomplete absorption

Cc1ccc(-c2ncc(Cl)cc2-c2ccc(S(C)(=O)=O)cc2)cn1 [Etoricoxib, etoricoxib]
IL6 cerebrospinal fluid (w/o R111) AUC (1.5–12 h) (interleukin 6 (IL6); CSF, 1.5–12 h, mean, n = 6): 340 pg·h/mL
IL6 cerebrospinal fluid (w/o R111) AUC (12–24 h) (interleukin 6 (IL6); CSF, 12–24 h, mean, n = 6): 660 pg·h/mL
IL6 cerebrospinal fluid (w/o R111) AUC (24–36 h) (interleukin 6 (IL6); CSF, 24–36 h, mean, n = 5): 575 pg·h/mL
IL6 cerebrospinal fluid (w/o R111) AUC (36–48 h) (interleukin 6 (IL6); CSF, 36–48 h, mean, n = 5): 436 pg·h/mL
IL6 plasma AUC (1.5–12 h) (interleukin 6 (IL6); plasma, 1.5–12 h, mean, n = 6): 435 pg·h/mL
IL6 plasma AUC (12–24 h) (interleukin 6 (IL6); plasma, 12–24 h, mean, n = 6): 596 pg·h/mL
IL6 plasma AUC (24–36 h) (interleukin 6 (IL6); plasma, 24–36 h, mean, n = 6): 598 pg·h/mL
IL6 plasma AUC (36–48 h) (interleukin 6 (IL6); plasma, 36–48 h, mean, n = 6): 409 pg·h/mL
Time until plasma IL6 returned to preoperative levels (interleukin 6 (IL6); plasma, time after surgery): ≤ 20 h
IL6 tissue exudate AUC (4–12 h) (interleukin 6 (IL6); tissue exudate, 4–12 h, mean, n = 6): 479 ng·h/mL
IL6 tissue exudate AUC (12–24 h) (interleukin 6 (IL6); [7]): 1606 ng·h/mL
IL6 tissue exudate AUC (24–36 h) (interleukin 6 (IL6); [8]): 1200 ng·h/mL
IL6 tissue exudate AUC (36–47 h) (interleukin 6 (IL6); [9]): 861 ng·h/mL
Cmax ([2]; CSF, po): 160 ng/mL
Tmax ([2]; CSF, po): 1.5 h
Kp ([2]; oral, CSF/plasma ratio AUC 0–24 h, individual ratios, mean (range)): 0.041
Kp ([2]; oral, Maximal CSF/plasma conc. ratio, individual maximal concentration ratio, mean (SD)): 0.122
Tmax ([2]; oral): < 2 h
Cmax ([2]; plasma, po): 1880 ng/mL
Tmax ([2]; plasma, po): 1.5 h
CSF/plasma ratio AUC 0–48 h ([2]; individual ratios, mean (range), subgroup n = 5): 4.7 (2.8–8.1) ^b %
tmax for CSF/plasma conc. ratio ([2]; median (range)): 1.75 (1.5–32) h
Post-operative analgesic satisfaction versus placebo [3]: significantly higher
Demand for piritramide versus placebo ([4]; 2 to 48 h, main effect treatment p = 0.003): significantly higher in the placebo group
On request local anaesthetic administration versus placebo ([4]; only during the first 12 h post-operatively, main effect treatment p = 0.052): higher in the placebo group
Concentrations of PGE2 in plasma and CSF (prostaglandin E2 (PGE2); plasma and CSF, both groups, differences not significant): near or below the LOQ
PGE2 production in the surgical wound (prostaglandin E2 (PGE2); preoperative administration): complete blockade
PGE2 tissue exudate AUC (4–12 h) (prostaglandin E2 (PGE2); tissue exudate (hip drain), 4–12 h, mean, n = 6): 40 ng·h/mL
PGE2 tissue exudate AUC (12–24 h) (prostaglandin E2 (PGE2); [7]): 48 ng·h/mL
PGE2 tissue exudate AUC (24–36 h) (prostaglandin E2 (PGE2); [8]): 29 ng·h/mL
PGE2 tissue exudate AUC (36–47 h) (prostaglandin E2 (PGE2); [9]): 16 ng·h/mL
PGE2 concentration in wound fluid (prostaglandin E2 (PGE2); wound fluid, versus fast increase in placebo group, treatment p = 0.014): remained low throughout
Intra-OP BL (blood loss during surgery) ([5]; 120 mg 2 h before surgery, mean (SD), n = 6): 383 (98) mL
Unwanted drug effects ([5]; either treatment group): not seen
Absorption, bioavailability and elimination ([1]; ref Agrawal et al., [2003]): fast absorption, high bioavailability and slow elimination

O=C(c1ccccc1)c1ccc2n1CCC2C(=O)O (stereo not shown) [ketorolac]
Pain relief with preoperative versus post-operative administration [6]: significantly superior with preoperative administration
